Laboratory results from ChEMBL document CHEMBL1208666, “Novel 6,8-dibromo-4(3H)quinazolinone derivatives of anti-bacterial and anti-fungal activities” (2010).
Values after ≈ are worked out from the molar mass of the structure shown. Active and inactive are the calls of the source. No cut-off for these calls is given here.

What was measured:
[1] = test system: Aspergillus flavus; test: Antifungal activity against Aspergillus flavus at 100 ug/ml after 48 hrs by paper disc diffusion technique; type: functional; conditions: for zone of inhibition at 100 µg/mL: read-out: IZ
How it was run: (§1)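 Paper disc diffusion on Sabouraud dextrose agar, autoclaved at 120 °C for 30 min. Medium at 40–50 °C was seeded at 1 ml/100 ml with a 10^5 cfu/ml fungal suspension matched to 0.9 McFarland. It was poured 3–4 mm deep, and compound discs in DMSO were applied. Plates were pre-incubated 1 h at room temperature, then 28 °C for 48 h. The inhibition zone was recorded.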

[2] = test system: Listeria monocytogenes; test: Antibacterial activity against Listeria monocytogenes after 24 hrs by agar streak dilution method; type: functional
How it was run: (§2)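 Agar streak dilution on Mueller Hinton agar. Compound stock in DMSO was added in graded amounts to molten sterile agar at 40–50 °C. This was poured 3–4 mm deep and left to solidify. Bacterial suspension of about 10^5 cfu/ml was applied to the serially diluted plates. Plates were incubated at 37 °C for 24 h to read the MIC. Strains were food-poisoning isolates from animal byproducts.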

[3] = test system: Escherichia coli; test: Antibacterial activity against Escherichia coli O157 after 24 hrs by agar streak dilution method; type: functional; conditions: O157, 24 h
[4] = test system: Listeria monocytogenes; test: Antibacterial activity against Listeria monocytogenes at 100 ug/ml after 24 hrs by paper disc diffusion technique; type: functional; conditions: read-out: IZ
How it was run: (§3)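 Paper disc diffusion on Mueller Hinton agar, autoclaved at 120 °C for 30 min. Medium at 40–50 °C was seeded at 1 ml/100 ml with a 10^5 cfu/ml suspension matched to 0.9 McFarland. It was poured 3–4 mm deep, and discs with compound in DMSO were laid on it. Plates were pre-incubated 1 h at room temperature, then 37 °C for 24 h. The inhibition zone was measured.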

[5] = test system: Candida albicans; test: Antifungal activity against Candida albicans after 48 hrs by agar streak dilution method; type: functional
How it was run: (§4)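 Fungal MIC by agar streak dilution on Sabouraud dextrose agar. Compound stock in DMSO was added in graded amounts to molten sterile medium at 40–50 °C. This was poured 3–4 mm deep and left to solidify. Fungal suspension of about 10^5 cfu/ml was applied to the serially diluted plates. Plates were incubated at 37 °C for 48 h.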

[6] = test system: Salmonella typhimurium; test: Antibacterial activity against Salmonella Typhimurium after 24 hrs by agar streak dilution method; type: functional, Salmonella enterica subsp. enterica serovar Typhimurium; conditions: Salmonella enterica; how it was run: as §2
[7] = test system: Salmonella typhimurium; test: Antibacterial activity against Salmonella Typhimurium at 100 ug/ml after 24 hrs by paper disc diffusion technique; type: functional, Salmonella enterica subsp. enterica serovar Typhimurium; conditions: Salmonella enterica, read-out: IZ; how it was run: as §3
[8] = test system: Candida albicans; test: Antifungal activity against Candida albicans at 100 ug/ml after 48 hrs by paper disc diffusion technique; type: functional; conditions: read-out: IZ; how it was run: as §1
[9] = test system: Aspergillus flavus; test: Antifungal activity against Aspergillus flavus after 48 hrs by agar streak dilution method; type: functional; how it was run: as §4
[10] = test system: Bacillus cereus; test: Antibacterial activity against Bacillus cereus after 24 hrs by agar streak dilution method; type: functional; how it was run: as §2
[11] = test system: Pseudomonas aeruginosa; test: Antibacterial activity against Pseudomonas aeruginosa after 24 hrs by agar streak dilution method; type: functional; how it was run: as §2
[12] = test system: Bacillus cereus; test: Antibacterial activity against Bacillus cereus at 100 ug/ml after 24 hrs by paper disc diffusion technique; type: functional; conditions: read-out: IZ; how it was run: as §3
[13] = test system: Staphylococcus aureus; test: Antibacterial activity against Staphylococcus aureus after 24 hrs by agar streak dilution method; type: functional; how it was run: as §2
[14] = test system: Staphylococcus aureus; test: Antibacterial activity against Staphylococcus aureus at 100 ug/ml after 24 hrs by paper disc diffusion technique; type: functional; conditions: read-out: IZ; how it was run: as §3
[15] = test system: Escherichia coli; test: Antibacterial activity against Escherichia coli O157 at 100 ug/ml after 24 hrs by paper disc diffusion technique; type: functional; conditions: O157, 24 h, read-out: IZ
[16] = test system: Pseudomonas aeruginosa; test: Antibacterial activity against Pseudomonas aeruginosa at 100 ug/ml after 24 hrs by paper disc diffusion technique; type: functional; conditions: read-out: IZ; how it was run: as §3

Row | Structure (SMILES) | zone of inhibition at 100 µg/mL [1] [mm] | MIC [2] [µg/mL] | MIC [3] [µg/mL] | zone of inhibition at 100 µg/mL [4] [mm] | MIC [5] [µg/mL] | MIC [6] [µg/mL] | zone of inhibition at 100 µg/mL [7] [mm] | zone of inhibition at 100 µg/mL [8] [mm] | MIC [9] [µg/mL] | MIC [10] [µg/mL] | MIC [11] [µg/mL] | zone of inhibition at 100 µg/mL [12] [mm] | MIC [13] [µg/mL] | zone of inhibition at 100 µg/mL [14] [mm] | zone of inhibition at 100 µg/mL [15] [mm] | zone of inhibition at 100 µg/mL [16] [mm] | inhibition zone (IZ) [1]
1 | O=C(N/N=C/c1ccc2ccccc2c1)c1ccc(-n2c(-c3ccccc3)nc3c(Br)cc(Br)cc3c2=O)cc1 | 26 | 3.12 (≈ 4.79 µM) | 25 (≈ 38.3 µM) | 16 | 25 (≈ 38.3 µM) | 50 (≈ 76.6 µM) | 12 | 13 | 0.39 (≈ 0.598 µM) | 50 (≈ 76.6 µM) | 25 (≈ 38.3 µM) | 12 | 25 (≈ 38.3 µM) | 14 | 13 | 13 | 
2 | Cc1nnc(-c2ccc(-n3c(-c4ccccc4)nc4c(Br)cc(Br)cc4c3=O)cc2)o1 | 18 | 12.5 (≈ 23.2 µM) | 25 (≈ 46.5 µM) | 15 | 25 (≈ 46.5 µM) | 50 (≈ 92.9 µM) | 12 | 11 | 9.5 (≈ 17.7 µM) | 1.56 (≈ 2.9 µM) | 50 (≈ 92.9 µM) | 17 | 12.5 (≈ 23.2 µM) | 15 | 14 | 12 | 
3 | O=C(NN1C(=O)C=CC1=O)c1ccc(-n2c(-c3ccccc3)nc3c(Br)cc(Br)cc3c2=O)cc1 | 17 | > 50 | > 50 | 11 | 25 (≈ 42.1 µM) | 2.9 (≈ 4.88 µM) | 17 | 10 | 4.5 (≈ 7.57 µM) | 50 (≈ 84.1 µM) | > 50 | 9 | > 50 | 9 | 9 | 11 | 
4 | O=C(N/N=C/c1ccco1)c1ccc(-n2c(-c3ccccc3)nc3c(Br)cc(Br)cc3c2=O)cc1 |  | > 50 | > 50 | 11 | 25 (≈ 42.2 µM) | 5 (≈ 8.44 µM) | 16 | 12 |  | 50 (≈ 84.4 µM) | > 50 | 12 | 20 (≈ 33.8 µM) | 13 | 9 | 8 | inactive
5 | COc1ccc(C2SCC(=O)N2NC(=O)c2ccc(-n3c(-c4ccccc4)nc4c(Br)cc(Br)cc4c3=O)cc2)cc1 (configuration not stated) | 20 | > 50 | 45 (≈ 63.7 µM) | 11 | 25 (≈ 35.4 µM) | 40 (≈ 56.6 µM) | 12 | 10 | 1.56 (≈ 2.21 µM) | 1.9 (≈ 2.69 µM) | 50 (≈ 70.8 µM) | 18 | 45 (≈ 63.7 µM) | 10 | 11 | 11 | 
6 | Cc1ccc(C2SCC(=O)N2NC(=O)c2ccc(-n3c(-c4ccccc4)nc4c(Br)cc(Br)cc4c3=O)cc2)cc1 (configuration not stated) | 16 | 50 (≈ 72.4 µM) | > 50 | 10 | 30 (≈ 43.5 µM) | 7 (≈ 10.1 µM) | 15 | 10 | 12.5 (≈ 18.1 µM) | 50 (≈ 72.4 µM) | 10.1 (≈ 14.6 µM) | 9 | > 50 | 10 | 9 | 16 | 
7 | O=C(NN1C(=O)c2ccccc2C1=O)c1ccc(-n2c(-c3ccccc3)nc3c(Br)cc(Br)cc3c2=O)cc1 | 25 | > 50 | 50 (≈ 77.6 µM) | 10 | 50 (≈ 77.6 µM) | > 50 | 11 | 9 | 0.39 (≈ 0.605 µM) | 5.5 (≈ 8.54 µM) | > 50 | 16 | > 50 | 10 | 11 | 11 | 
8 | O=C(N/N=C/c1ccc(Cl)c(Cl)c1)c1ccc(-n2c(-c3ccccc3)nc3c(Br)cc(Br)cc3c2=O)cc1 | 12 | 25 (≈ 37.2 µM) | 25 (≈ 37.2 µM) | 13 | 25 (≈ 37.2 µM) | 50 (≈ 74.5 µM) | 11 | 11 | 19 (≈ 28.3 µM) | 1.56 (≈ 2.32 µM) | 25 (≈ 37.2 µM) | 17 | 25 (≈ 37.2 µM) | 14 | 14 | 14 | 
